Reference: ChEMBL document CHEMBL2413028, “1-Hydroxypyrazole as a bioisostere of the acetic acid moiety in a series of aldose reductase inhibitors” (Bioorg Med Chem, 2013)

Experiments:
[1] = species: Rattus norvegicus; assay: Selectivity index, ratio of IC50 for partially purified Fischer-344 rat kidney ALR1 to IC50 for partially purified Fischer-344 rat lens ALR2; conditions: Lens of camera-type eye
[2] = biological target: Aldo-keto reductase family 1 member A1 (Rattus norvegicus, UniProt P51635); assay: Inhibition of partially purified Fischer-344 rat kidney ALR1 using D,L-glycuronate as substrate assessed as NADPH consumption by spectrophotometry
Sequence of Aldo-keto reductase family 1 member A1 (P51635 whole entry, looked up): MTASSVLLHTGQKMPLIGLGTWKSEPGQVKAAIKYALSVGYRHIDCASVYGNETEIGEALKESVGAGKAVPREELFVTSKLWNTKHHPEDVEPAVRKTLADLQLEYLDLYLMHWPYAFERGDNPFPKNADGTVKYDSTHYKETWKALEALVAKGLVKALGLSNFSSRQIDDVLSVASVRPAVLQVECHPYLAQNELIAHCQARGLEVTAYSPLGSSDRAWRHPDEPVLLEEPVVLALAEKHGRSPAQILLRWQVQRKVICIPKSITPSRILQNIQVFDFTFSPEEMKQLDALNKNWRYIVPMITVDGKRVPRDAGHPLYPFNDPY
Outline: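 Kidneys from Fischer-344 rats of both sexes homogenized in 3 vol 10 mM sodium phosphate buffer; 10,000g supernatant taken through ammonium sulfate fractions at 40%, 50% and 75% saturation. Last pellet redissolved in 10 mM sodium phosphate pH 7.2 with 2.0 mM EDTA and 2.0 mM β-mercaptoethanol, DEAE-treated, stored at −80 °C. Substrate D-glycuronate at 37 °C. NADPH loss read at 340 nm. Five concentrations, triplicate; IC50 by least squares on linear part of log(dose)–response.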

[3] = biological target: Aldo-keto reductase family 1 member B1 (Rattus norvegicus, UniProt P07943); assay: Inhibition of partially purified Fischer-344 rat lens ALR2 using D,L-glyceraldehyde as substrate assessed as NADPH consumption by spectrophotometry; set-up: species or system Lens of camera-type eye
Outline: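 Supernatant brought to 40% ammonium sulfate saturation and spun again; supernatant used directly or kept ≤24 h at −80 °C. Compounds dissolved in 0.2 M NaHCO3. Substrate D,L-glyceraldehyde at 30 °C; NADPH loss at 340 nm. Five concentrations, triplicate; IC50 by least-squares fit of linear log(dose)–response region.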

Compound	IC50 [2]	IC50 [3]	Ratio IC50 [1]
O=C(O)Cn1cccc1C(=O)c1ccc(-c2ccccc2)cc1	> 100 µM	7 µM	> 14.3
O=C(O)Cn1ccc(C(=O)c2ccc(-c3ccccc3)cc2)c1	52.5 µM	0.344 µM	153
O=C(c1ccc(-c2ccccc2)cc1)c1ccn(-c2cnn(O)c2)c1	62.1 µM	0.698 µM	88.9
O=C(O)Cn1ccc(C(=O)c2ccccc2)c1	> 100 µM		> 50.8
O=C(O)Cn1cccc1C(=O)c1ccccc1	> 100 µM	22 µM	> 4.54

More lines, main results first:

IC50 [2]	IC50 [3]	Compound	Ratio IC50 [1]
> 100 µM	13.5 µM	O=C(c1ccccc1)c1cccn1-c1cnn(O)c1	> 7.41
> 100 µM	9.81 µM	O=C(c1ccc(-c2ccccc2)cc1)c1cccn1-c1cnn(O)c1	> 10.2
10.8 µM	1.14 µM	O=C(c1ccccc1)c1ccn(-c2cnn(O)c2)c1	9.46
> 100 µM	15.1 µM	COc1ccc(C(=O)c2cccn2-c2cnn(O)c2)cc1	> 6.67
10.8 µM	0.708 µM	COc1ccc(C(=O)c2ccn(-c3cnn(O)c3)c2)cc1	11.2
> 100 µM	1.6 µM	COc1ccc(C(=O)c2ccn(CC(=O)O)c2)cc1	> 62.4
> 100 µM	4.57 µM	COc1ccc(C(=O)c2cccn2CC(=O)O)cc1	> 21.9
